In brackets after ≈: the same amount, converted by molar mass. Activity calls are given as the source filed them. The calls are words filed in the database; no cut-off is given here.
Key:
[1] = Solubility of the compound in phosphate buffer at pH 7.2 at 10 mg/ml after 24 hrs by HPLC-UV method; assay type: physicochemical
In short: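 Compound shaken at a target 10 mg/mL in 50 mM potassium phosphate buffer for 24 h at 25 °C, then centrifuged at 15 000 rpm for 15 min. Supernatant diluted 100-fold in DMSO and quantified by HPLC-UV (220/254/280 nm) against a three-level DMSO standard curve, in duplicate.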

[2] = target: T1, Proteasome subunit beta type-5 (Mus musculus, UniProt O55234); assay: Inhibition of 20S proteosome beta 5 in mouse A20 cells by ELISA; assay type: cell-based
T1 sequence (O55234 whole entry): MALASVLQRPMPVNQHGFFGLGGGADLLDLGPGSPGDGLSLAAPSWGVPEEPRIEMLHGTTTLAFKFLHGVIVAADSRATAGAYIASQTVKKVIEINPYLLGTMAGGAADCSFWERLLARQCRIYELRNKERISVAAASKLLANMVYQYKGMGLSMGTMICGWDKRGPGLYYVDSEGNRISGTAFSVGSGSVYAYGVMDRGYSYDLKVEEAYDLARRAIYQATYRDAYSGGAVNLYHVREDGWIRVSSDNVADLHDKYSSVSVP

[3] = target: T2, Proteasome subunit beta type-9 (Homo sapiens, UniProt P28065); assay: Inhibition of LMP2 in human MOLT4 cells by ELISA; assay type: cell-based
T2 sequence (P28065 whole entry): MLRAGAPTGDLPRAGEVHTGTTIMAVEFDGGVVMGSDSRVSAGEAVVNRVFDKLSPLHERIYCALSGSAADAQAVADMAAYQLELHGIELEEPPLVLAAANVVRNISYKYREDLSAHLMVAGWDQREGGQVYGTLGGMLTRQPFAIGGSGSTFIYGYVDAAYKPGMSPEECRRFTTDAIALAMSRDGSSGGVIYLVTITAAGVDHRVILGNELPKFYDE

[4] = target: T3, Proteasome subunit beta type-8 (Mus musculus, UniProt P28063); assay: Inhibition of LMP7 in mouse A20 cells by ELISA; assay type: cell-based
T3 sequence (P28063 whole entry): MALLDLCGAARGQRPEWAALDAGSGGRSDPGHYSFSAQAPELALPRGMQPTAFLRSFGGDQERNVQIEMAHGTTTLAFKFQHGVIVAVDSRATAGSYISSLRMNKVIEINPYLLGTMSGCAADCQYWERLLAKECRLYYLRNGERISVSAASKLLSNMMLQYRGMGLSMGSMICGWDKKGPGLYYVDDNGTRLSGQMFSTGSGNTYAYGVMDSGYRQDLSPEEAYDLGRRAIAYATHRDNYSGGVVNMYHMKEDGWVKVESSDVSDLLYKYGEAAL
In short: (§1)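 Mouse A20 B-cell lymphoma cell lysate (1 mg/mL, hypotonic 20 mM Tris pH 8, 5 mM EDTA) treated with serially diluted compound for 1 h at 25 °C. Then 5 μM biotinylated active-site probe for 2 h at 25 °C, guanidine denaturation and streptavidin bead capture. Subunit-specific antibody and HRP chemiluminescence, signal normalized to protein, IC50 from percent activity versus DMSO controls.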

[5] = target: T4, Proteasome subunit beta type-9 (Mus musculus, UniProt P28076); assay: Inhibition of LMP2 in mouse A20 cells by ELISA; assay type: cell-based; in short: as §1
T4 sequence (P28076 whole entry): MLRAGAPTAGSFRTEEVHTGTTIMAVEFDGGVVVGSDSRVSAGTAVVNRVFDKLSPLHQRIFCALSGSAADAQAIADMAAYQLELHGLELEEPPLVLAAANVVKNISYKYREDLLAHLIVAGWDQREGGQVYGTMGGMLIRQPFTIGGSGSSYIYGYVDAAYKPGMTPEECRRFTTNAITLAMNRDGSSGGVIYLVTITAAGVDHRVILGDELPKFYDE

[6] = tested on: PBMC; assay: Antiinflammatory activity in human PBMC assessed as reduction in LPS-stimulated TNF-alpha expression at 250 nM preincubated for 1 hr followed by LPS stimulation measured after 24 hrs by ELISA; assay type: functional, cell-based
In short: (§2)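 Cryopreserved healthy-donor PBMC in RPMI 1640 with 5% heat-inactivated FBS, 250 000 cells/well. Compound (0.1% DMSO final) for 1 h at 37 °C, 5% CO2, then 4 washes with medium. Stimulated with 1 μg/mL LPS for 24 h; supernatant TNFα, IL-6 and IL-12/23p40 by electrochemiluminescent immunoassay. Mean level relative to DMSO controls, n = 6.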

[7] = target: T5, Proteasome subunit beta type-10 (Mus musculus, UniProt O35955); assay: Inhibition of MECL1 in mouse A20 cells by ELISA; assay type: cell-based; in short: as §1
T5 sequence (O35955 whole entry): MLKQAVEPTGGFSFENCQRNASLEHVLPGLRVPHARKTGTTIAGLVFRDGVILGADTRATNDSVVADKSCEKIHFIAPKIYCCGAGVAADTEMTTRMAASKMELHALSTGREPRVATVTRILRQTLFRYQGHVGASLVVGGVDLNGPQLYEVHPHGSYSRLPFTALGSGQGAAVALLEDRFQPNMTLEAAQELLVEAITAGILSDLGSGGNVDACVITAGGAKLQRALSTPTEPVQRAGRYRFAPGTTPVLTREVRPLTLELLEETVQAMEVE

[8] = tested on: PBMC; assay: Antiinflammatory activity in human PBMC assessed as reduction in anti-CD3/CD28 antibody-stimulated TNF-alpha expression at 250 nM preincubated for 1 hr followed by anti-CD3/CD28 antibody stimulation measured after 24 hrs by ELISA; assay type: functional, cell-based
In short: (§3)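 Healthy-donor PBMC, thawed from cryopreservation, 250 000 cells/well in RPMI 1640/5% FBS. Pretreated 1 h at 37 °C with compound alone or combined (0.1% DMSO final), washed 4 times, then stimulated 24 h with anti-CD3 and anti-CD28 antibodies. TNFα and IFNγ in supernatants by electrochemiluminescent ELISA; expressed relative to DMSO-treated controls (n = 6).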

[9] = tested on: PBMC; assay: Antiinflammatory activity in human PBMC assessed as reduction in LPS-stimulated p40 subunit of […] expression at 250 nM preincubated for 1 hr followed by LPS stimulation measured after 24 hrs by ELISA; assay type: functional, cell-based; in short: as §2
[10] = target: T6, Proteasome subunit beta type-8 (Homo sapiens) (UniProt P28062); assay: Inhibition of LMP7 in human PBMC at 250 nM by ELISA
T6 sequence (whole entry): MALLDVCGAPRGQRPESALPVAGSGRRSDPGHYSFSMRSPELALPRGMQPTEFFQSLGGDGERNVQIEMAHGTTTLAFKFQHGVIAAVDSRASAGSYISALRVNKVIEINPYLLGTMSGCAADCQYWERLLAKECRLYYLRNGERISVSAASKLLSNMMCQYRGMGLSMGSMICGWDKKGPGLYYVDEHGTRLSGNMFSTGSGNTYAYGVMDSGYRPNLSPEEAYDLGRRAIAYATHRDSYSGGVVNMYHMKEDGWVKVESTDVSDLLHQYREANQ
In short: (§4)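 Cryopreserved healthy-donor human PBMC in RPMI 1640 with 5% heat-inactivated FBS, exposed to compound (0.1% DMSO final) for 1 h at 37 °C, 5% CO2, then washed. Subunit-specific active-site occupancy read by ProCISE: biotinylated active-site probe binding, denaturation, streptavidin capture, subunit-specific antibody and HRP chemiluminescence. Signal normalized to protein and expressed relative to DMSO controls.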

[11] = tested on: PBMC; assay: Antiinflammatory activity in human PBMC assessed as reduction in LPS-stimulated IL-6 expression at 250 nM preincubated for 1 hr followed by LPS stimulation measured after 24 hrs by ELISA; assay type: functional, cell-based; in short: as §2
[12] = tested on: PBMC; assay: Antiinflammatory activity in human PBMC assessed as reduction in anti-CD3/CD28 antibody-stimulated IFN-gamma expression at 250 nM preincubated for 1 hr followed by anti-CD3/CD28 antibody stimulation measured after 24 hrs by ELISA; assay type: functional, cell-based; in short: as §3
[13] = target: T7, Proteasome subunit beta type-9 (Homo sapiens) (UniProt P28065); assay: Inhibition of LMP2 in human PBMC at 250 nM by ELISA; in short: as §4
T7 sequence (whole entry): T2 sequence (P28065 whole entry)

[14] = target: T8, Proteasome Macropain subunit MB1 (Homo sapiens, UniProt P28074); assay: Inhibition of 20S proteosome beta 5 in human MOLT4 cells by ELISA; assay type: cell-based
T8 sequence (P28074 whole entry): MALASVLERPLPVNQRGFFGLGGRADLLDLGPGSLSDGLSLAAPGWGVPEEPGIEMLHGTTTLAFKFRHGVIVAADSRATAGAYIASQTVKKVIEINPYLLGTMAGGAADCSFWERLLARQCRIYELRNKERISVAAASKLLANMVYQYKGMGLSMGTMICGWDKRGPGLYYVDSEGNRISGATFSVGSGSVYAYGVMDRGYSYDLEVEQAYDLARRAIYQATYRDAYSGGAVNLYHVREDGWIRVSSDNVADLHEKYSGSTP

[15] = target: T9, Proteasome subunit beta type-8 (Homo sapiens, UniProt P28062); assay: Inhibition of LMP7 in human MOLT4 cells by ELISA; assay type: cell-based
T9 sequence (P28062 whole entry): T6 sequence (whole entry)

[16] = Half life in Sprague-Dawley rat at 2 to 9 mg/kg, iv administered as bolus dose by LC/MS-MS analysis; assay type: ADME, organism-based; settings: in vivo
[17] = target: Proteasome subunit beta type-2 (Mus musculus, UniProt Q9R1P3); assay: Inhibition of 20S proteosome beta 2 in mouse A20 cells by ELISA; assay type: cell-based
[18] = target: T10, Proteasome subunit beta type-10 (Homo sapiens, UniProt P40306); assay: Inhibition of MECL1 in human MOLT4 cells by ELISA; assay type: cell-based
T10 sequence (P40306 whole entry): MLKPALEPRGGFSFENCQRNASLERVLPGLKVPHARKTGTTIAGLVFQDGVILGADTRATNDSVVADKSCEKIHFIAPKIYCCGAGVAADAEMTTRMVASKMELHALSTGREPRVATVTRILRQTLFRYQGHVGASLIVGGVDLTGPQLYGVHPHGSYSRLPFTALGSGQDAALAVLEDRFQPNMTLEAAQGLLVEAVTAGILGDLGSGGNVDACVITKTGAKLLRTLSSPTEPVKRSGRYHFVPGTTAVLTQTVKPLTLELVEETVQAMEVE

Chain of Proteasome subunit beta type-2 (Q9R1P3 whole entry): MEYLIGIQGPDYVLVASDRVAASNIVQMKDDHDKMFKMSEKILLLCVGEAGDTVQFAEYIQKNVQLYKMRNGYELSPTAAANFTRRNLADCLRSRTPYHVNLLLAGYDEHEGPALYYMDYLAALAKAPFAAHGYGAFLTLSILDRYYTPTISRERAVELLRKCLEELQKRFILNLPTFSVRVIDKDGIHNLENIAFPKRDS

| Structure (SMILES) | solubility at 24 h [1] [µg/mL] | IC50 [2] [nM] | IC50 [3] [nM] | IC50 [4] [nM] | IC50 [5] [nM] | IC50 [14] [nM] | IC50 [15] [nM] | IC50 [18] [nM] | other results |
| --- | --- | --- | --- | --- | --- | --- | --- | --- | --- |
| COc1ccc(C[C@H](NC(=O)[C@H](C)NC(=O)CN2CCOCC2)C(=O)N[C@@H](CC2=CCCC2)C(=O)[C@@]2(C)CO2)cc1 | 2730 (≈ 4790 µM) | 694 | 223 | 110 | – | – | – | – | – |
| COc1ccc(C[C@H](NC(=O)[C@H](C)NC(=O)CN2CCOCC2)C(=O)N[C@@H](Cc2ccccc2)C(=O)[C@@]2(C)CO2)cc1 | < 0.5 | 401 | – | 98 | 328 | – | – | – | Activity [6]: Active; IC50 [7]: 699 nM; Activity [8]: Active; inhibition [9]: Active; inhibition [10]: Active; Activity [11]: Active; Activity [12]: Active; inhibition [13]: Active |
| COc1ccc(C[C@H](NC(=O)[C@@H](C)NC(=O)C2=C(C)c3ccccc3C2)C(=O)N[C@@H](Cc2ccccc2)C(=O)[C@@]2(C)CO2)cc1 | 1.4 (≈ 2.3 µM) | 2340 | – | 764 | – | 3620 | 76 | – | – |
| CC(C)C[C@H](NC(=O)[C@H](CCc1ccccc1)NC(=O)CN1CCOCC1)C(=O)N[C@@H](Cc1ccccc1)C(=O)N[C@@H](CC(C)C)C(=O)[C@@]1(C)CO1 [CARFILZOMIB] | – | – | – | – | – | – | – | – | half-life [16]: < 15 min |
| CC(C)C[C@H](NC(=O)CN1CCCCCC1)C(=O)N[C@@H](Cc1ccccc1)C(=O)N[C@@H](Cc1ccccc1)C(=O)[C@@]1(C)CO1 | – | 38 | 415 | 56 | 415 | 39 | 49 | 97 | IC50 [7]: 159 nM; IC50 [17]: 141 nM |
| COc1ccc(C[C@H](NC(=O)[C@@H](C)NC(=O)C2CCCCC2)C(=O)N[C@@H](Cc2ccccc2)C(=O)[C@@]2(C)CO2)cc1 | 12.1 (≈ 21.5 µM) | 118 | – | 141 | – | – | – | – | – |
| CC1=C(C(=O)N[C@H](C)C(=O)N[C@@H](Cc2c[nH]c3ccccc23)C(=O)N[C@@H](Cc2ccccc2)C(=O)[C@@]2(C)CO2)Cc2ccccc21 | 0.75 (≈ 1.21 µM) | 1360 | 2210 | 573 | 4780 | 1670 | 39 | > 25000 | – |
| COc1ccc(C[C@H](NC(=O)[C@@H](C)NC(=O)[C@H]2CC[C@H](O)CC2)C(=O)N[C@@H](CC2CCC2)C(=O)[C@@]2(C)CO2)cc1 | 979 (≈ 1760 µM) | 6810 | – | 556 | – | – | – | – | – |
| CC1=C(C(=O)N[C@@H](C)C(=O)N[C@@H](Cc2c[nH]c3ccccc23)C(=O)N[C@@H](Cc2ccccc2)C(=O)[C@@]2(C)CO2)Cc2ccccc21 | 1.85 (≈ 2.99 µM) | 47 | – | 50 | – | 54 | 38 | – | – |
| COc1ccc(C[C@H](NC(=O)[C@@H](C)NC(=O)[C@H]2CC[C@H](O)CC2)C(=O)N[C@@H](Cc2ccccc2)C(=O)[C@@]2(C)CO2)cc1 | 240 (≈ 414 µM) | 507 | 3530 | 262 | – | 782 | 23 | > 25000 | – |

— ChEMBL document CHEMBL4411269, “Required Immunoproteasome Subunit Inhibition Profile for Anti-Inflammatory Efficacy and Clinical Candidate KZR-616 ((2 S,3 R)- N-(( S)-3-(Cyclopent-1-en-1-yl)-1-(( R)-2-methyloxiran-2-yl)-1-oxopropan-2-yl)-3-hydroxy-3-(4-methoxyphenyl)-2-(( S)-2-(2-morpholinoacetamido)propanamido)propenamide)” (J Med Chem, 2018)
